The values that follow come from ChEMBL document CHEMBL3102785, “Characterization of the congeners in the lantibiotic NAI-107 complex” (2014).

Values after ≈ are worked out from the molar mass of the structure shown.

Type in all cases: functional
The subject of assay [1] is Staphylococcus aureus. In words: Antibacterial activity against methicillin-resistant Staphylococcus aureus ND035208 after 24 hrs by broth microdilution method. In outline: (§1)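 Broth microdilution per CLSI in Müller Hinton broth with 20 mg/L CaCl2 and 10 mg/L MgCl2. Inoculum 5 × 10^5 cfu/mL, 24 h at 37 °C. Compounds dissolved in DMSO and diluted in medium just before testing. MIC taken as lowest concentration giving complete suppression of visible growth.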

The test system of assay [2] is Staphylococcus aureus. In words: Antibacterial activity against methicillin-sensitive Staphylococcus aureus L819/ATCC 19636 after 24 hrs by broth microdilution method. In outline:
(§2)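 CLSI broth microdilution MIC in Müller Hinton broth with 20 mg/L CaCl2 and 10 mg/L MgCl2. Compounds were dissolved in DMSO and diluted in medium just before testing. Inoculum was 5 × 10^5 cfu/mL, incubated 24 h at 37 °C. MIC was the lowest concentration giving complete suppression of visible growth. Strains came from ATCC or an in-house collection (L-prefix).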

Assay [3] deals with Enterococcus faecalis. As to the kind of experiment: Antibacterial activity against Enterococcus faecalis L560 expressing VanA gene after 24 hrs by broth microdilution method. In outline:
as §2

Assay [4] concerns Enterococcus faecium. As to the kind of experiment: Antibacterial activity against Enterococcus faecium L569 expressing VanA gene after 24 hrs by broth microdilution method. A digest of the protocol:
as §2

Assay [5] concerns Enterococcus faecium. In words: Antibacterial activity against Enterococcus faecium L568 expressing VanS gene after 24 hrs by broth microdilution method. In outline:
as §2

In assay [6] the test system is Enterococcus faecalis. In words: Antibacterial activity against Enterococcus faecalis L559 expressing VanS gene after 24 hrs by broth microdilution method. In outline: as §2
In assay [7] the test system is Staphylococcus aureus. In words: Antibacterial activity against Staphylococcus aureus GISA L3798 after 24 hrs by broth microdilution method. In outline:
as §1

The next assay deals with Streptococcus pyogenes. In words: Antibacterial activity against Streptococcus pyogenes L49 after 24 hrs by broth microdilution method.
The subject of the next assay is Streptococcus pneumoniae. As to the kind of experiment: Antibacterial activity against Streptococcus pneumoniae ATCC 49619 after 24 hrs by broth microdilution method.

Regarding `C=C1NC(=O)[C@H](Cc2c[nH]c3ccc(Cl)cc23)NC(=O)[C@@H](NC(=O)/C(=C/C)NC(=O)[C@@H](N)C(C)C)CSC[C@@H](C(=O)N[C@@H]2C(=O)N3CCC[C@H]3C(=O)NCC(=O)N[C@H](C(=O)N[C@H](C(=O)N[C@H]3CSC[C@@H]4NC(=O)[C@H](CC(=O)O)NC(=O)[C@H](CSC[C@@H]5NC(=O)[C@H](Cc6ccccc6)NC(=O)[C@H](CS/C=C\NC5=O)NC4=O)NC(=O)CNC(=O)CNC(=O)CNC(=O)[C@@H]4C(O)C(O)CN4C3=O)[C@@H](C)O)CSC2C)NC(=O)[C@H](CC(C)C)NC1=O` (stereo not given in full), the MIC was 1 mg/L (≈ 0.444 µM) in the assay with Staphylococcus aureus [1] (ND035208, 24 h); 0.25 mg/L (≈ 0.111 µM) in the assay with Staphylococcus aureus [2] (L819/ATCC 19636, 24 h); 1 mg/L (≈ 0.444 µM) with Enterococcus faecalis [3] (L560, 24 h); 4 mg/L (≈ 1.78 µM) against Enterococcus faecium [4] (L569, 24 h); 4 mg/L (≈ 1.78 µM) against Enterococcus faecium [5] (L568, 24 h); 2 mg/L (≈ 0.889 µM) in the assay with Enterococcus faecalis [6] (L559, 24 h). For the same compound, the MIC was 1 mg/L (≈ 0.444 µM) against Staphylococcus aureus [7] (GISA L3798, 24 h); no more than 0.001 mg/L against Streptococcus pyogenes (L49, 24 h); 0.015 mg/L (≈ 0.00667 µM) with Streptococcus pneumoniae (ATCC 49619, 24 h).

With GENTAMICIN, the MIC in the assay on Staphylococcus aureus [1] was greater than 128 mg/L; in the assay on Staphylococcus aureus [2] it was 1 mg/L; against Enterococcus faecalis [3] it was 4 mg/L; in the assay with Enterococcus faecium [4], 16 mg/L; against Enterococcus faecium [5], 16 mg/L; in the assay with Enterococcus faecalis [6] it was 4 mg/L. Moreover, the MIC against Staphylococcus aureus [7] came to 0.02 mg/L; in the assay with Streptococcus pyogenes, 16 mg/L; in the assay with Streptococcus pneumoniae, 8 mg/L.

`C=C1NC(=O)[C@H](Cc2c[nH]c3ccc(Cl)cc23)NC(=O)[C@@H](NC(=O)/C(=C/C)NC(=O)[C@@H](N)C(C)C)CSC[C@@H](C(=O)N[C@@H]2C(=O)N3CCC[C@H]3C(=O)NCC(=O)N[C@H](C(=O)N[C@H](C(=O)N[C@H]3CSC[C@@H]4NC(=O)[C@H](CC(=O)O)NC(=O)[C@H](CSC[C@@H]5NC(=O)[C@H](Cc6ccccc6)NC(=O)[C@H](CS/C=C\NC5=O)NC4=O)NC(=O)CNC(=O)CNC(=O)CNC(=O)[C@@H]4CC(O)CN4C3=O)[C@@H](C)O)CSC2C)NC(=O)[C@H](CC(C)C)NC1=O` (stereo not given in full): the minimal inhibitory concentration (MIC) with Staphylococcus aureus [1] (ND035208, 24 h) is 1 mg/L (≈ 0.448 µM); with Staphylococcus aureus [2] (L819/ATCC 19636, 24 h) it was 0.25 mg/L (≈ 0.112 µM); in the assay with Enterococcus faecalis [3] (L560, 24 h), 2 mg/L (≈ 0.895 µM); in the assay with Enterococcus faecium [4] (L569, 24 h) it was 4 mg/L (≈ 1.79 µM); against Enterococcus faecium [5] (L568, 24 h), 4 mg/L (≈ 1.79 µM); against Enterococcus faecalis [6] (L559, 24 h), 2 mg/L (≈ 0.895 µM). For the same compound, the MIC against Staphylococcus aureus [7] (GISA L3798, 24 h) is 2 mg/L (≈ 0.895 µM); against Streptococcus pyogenes (L49, 24 h), no more than 0.001 mg/L; against Streptococcus pneumoniae (ATCC 49619, 24 h), 0.03 mg/L (≈ 0.0134 µM).

As for `C=C1NC(=O)[C@H](Cc2c[nH]c3ccc(Cl)cc23)NC(=O)[C@@H](NC(=O)/C(=C/C)NC(=O)[C@@H](N)C(C)C)CSC[C@@H](C(=O)N[C@@H]2C(=O)N3CCC[C@H]3C(=O)NCC(=O)N[C@H](C(=O)N[C@H](C(=O)N[C@H]3CSC[C@@H]4NC(=O)[C@H](CC(=O)O)NC(=O)[C@H](CSC[C@@H]5NC(=O)[C@H](Cc6ccccc6)NC(=O)[C@H](CS/C=C\NC5=O)NC4=O)NC(=O)CNC(=O)CNC(=O)CNC(=O)[C@@H]4CCCN4C3=O)[C@@H](C)O)CSC2C)NC(=O)[C@H](CC(C)C)NC1=O` (stereo not given in full), the MIC in the assay on Staphylococcus aureus [1] (ND035208, 24 h) is 4 mg/L (≈ 1.8 µM); in the assay with Staphylococcus aureus [2] (L819/ATCC 19636, 24 h), 0.5 mg/L (≈ 0.225 µM); with Enterococcus faecalis [3] (L560, 24 h), 4 mg/L (≈ 1.8 µM); against Enterococcus faecium [4] (L569, 24 h) it was 8 mg/L (≈ 3.61 µM); with Enterococcus faecium [5] (L568, 24 h) it was 8 mg/L (≈ 3.61 µM); against Enterococcus faecalis [6] (L559, 24 h), 8 mg/L (≈ 3.61 µM). Besides, the MIC in the assay with Staphylococcus aureus [7] (GISA L3798, 24 h) was 4 mg/L (≈ 1.8 µM); against Streptococcus pyogenes (L49, 24 h), no more than 0.001 mg/L; against Streptococcus pneumoniae (ATCC 49619, 24 h), 0.03 mg/L (≈ 0.0135 µM).

`C=C1NC(=O)[C@H](Cc2c[nH]c3ccccc23)NC(=O)[C@@H](NC(=O)/C(=C/C)NC(=O)[C@@H](N)C(C)C)CSC[C@@H](C(=O)N[C@@H]2C(=O)N3CCC[C@H]3C(=O)NCC(=O)N[C@H](C(=O)N[C@H](C(=O)N[C@H]3CSC[C@@H]4NC(=O)[C@H](CC(=O)O)NC(=O)[C@H](CSC[C@@H]5NC(=O)[C@H](Cc6ccccc6)NC(=O)[C@H](CS/C=C\NC5=O)NC4=O)NC(=O)CNC(=O)CNC(=O)CNC(=O)[C@@H]4CCCN4C3=O)[C@@H](C)O)CSC2C)NC(=O)[C@H](CC(C)C)NC1=O` (stereo not given in full): the MIC against Staphylococcus aureus [1] (ND035208, 24 h) was determined as 8 mg/L (≈ 3.66 µM); with Staphylococcus aureus [2] (L819/ATCC 19636, 24 h), 4 mg/L (≈ 1.83 µM); in the assay with Enterococcus faecalis [3] (L560, 24 h), 32 mg/L (≈ 14.7 µM); in the assay on Enterococcus faecium [4] (L569, 24 h), 32 mg/L (≈ 14.7 µM); in the assay with Enterococcus faecium [5] (L568, 24 h), 32 mg/L (≈ 14.7 µM); against Enterococcus faecalis [6] (L559, 24 h) it was 64 mg/L (≈ 29.3 µM). In addition, the MIC against Staphylococcus aureus [7] (GISA L3798, 24 h) was 16 mg/L (≈ 7.33 µM); in the assay with Streptococcus pyogenes (L49, 24 h), no more than 0.03 mg/L; in the assay with Streptococcus pneumoniae (ATCC 49619, 24 h) it was no more than 0.03 mg/L.
